Test results: ChEMBL document CHEMBL1145471, “Small molecule regulators of autophagy identified by an image-based high-throughput screen” (Proc Natl Acad Sci U S A, 2007)

Columns and labels:
Type in all cases: functional
[1] = tested on: H4; test: Increase in light chain 3-GFP+ autophagosome vesicle number per cell in human H4 cells at 6.8 uM after 24 hrs by high throughput fluorescence microscopy relative to control
In short: (§1)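 H4 cells stably expressing LC3-GFP were grown in DMEM with 10% FBS and 2 mM L-glutamine at 37°C, 5% CO2. They were exposed to each compound for 24 h, with DMSO as negative and rapamycin as positive control. Cells were then fixed in 4% paraformaldehyde and stained with 3 μg/ml DAPI. High-throughput fluorescence imaging scored LC3-GFP spot number, size and intensity, expressed relative to DMSO. Mean ± SD of triplicates; experiments repeated three times.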

[2] = tested on: H4; test: Increase in light chain 3-GFP+ autophagosome vesicle area per cell in human H4 cells at 6.8 uM after 24 hrs by high throughput fluorescence microscopy relative to control
In short: (§2)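 H4 cells stably expressing LC3-GFP, seeded in 96-well plates and exposed to compound for 24 h; screening concentrations were 3–12 μM, with rapamycin 0.22 μM and bafilomycin A1 0.40 μM. Cells fixed in 4% paraformaldehyde and stained with 3 μg/ml DAPI. Number, size and intensity of LC3-GFP spots measured by high-throughput fluorescence microscopy and expressed as percent of DMSO-treated wells. Rapamycin was the positive control. Triplicate wells, mean ± SD; experiments repeated three times.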

[3] = tested on: H4; test: Increase in light chain 3-GFP+ autophagosome vesicle intensity per cell in human H4 cells at 6.8 uM after 24 hrs by high throughput fluorescence microscopy relative to control; in short: as §1
[4] = tested on: H4; test: Induction of light chain 3-GFP level in human H4 cells at 6.8 uM after 24 hrs by high throughput fluorescence microscopy relative to control
In short: (§3)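 H4 cells stably expressing LC3-GFP, grown in DMEM with 10% FBS, penicillin/streptomycin and 2 mM L-glutamine at 37°C, 5% CO2. Cells were seeded in 96-well plates and exposed to library compounds at 3–12 μM for 24 h, then fixed in 4% paraformaldehyde and stained with 3 μg/ml DAPI. LC3-GFP spot number, size and intensity were measured by high-throughput fluorescence microscopy and expressed relative to DMSO. Triplicates, mean ± SD.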

[5] = tested on: H4; test: Induction of light chain 3-GFP level in human H4 cells at 4.9 uM after 24 hrs by high throughput fluorescence microscopy relative to control
In short: (§4)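 H4 cells stably expressing LC3-GFP, kept in DMEM/10% FBS at 37°C, 5% CO2, were seeded in 96-well plates and exposed to compound for 24 h. Cells were then fixed in 4% paraformaldehyde and stained with 3 μg/ml DAPI. Automated fluorescence microscopy scored the number, size and intensity of LC3-GFP spots. Values are percent of DMSO wells, in triplicate, mean ± SD. Rapamycin served as positive control.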

[6] = tested on: H4; test: Increase in light chain 3-GFP+ autophagosome vesicle area per cell in human H4 cells at 4.9 uM after 24 hrs by high throughput fluorescence microscopy relative to control
In short: (§5)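 H4 cells stably expressing LC3-GFP, seeded in 96-well plates and exposed to compound for 24 h; fixed in 4% paraformaldehyde, nuclei stained with 3 μg/ml DAPI. Automated fluorescence microscopy scored number, size and intensity of LC3-GFP spots; values expressed relative to DMSO-treated wells, rapamycin positive control. Triplicate wells, mean ± SD; experiments repeated three times.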

[7] = tested on: H4; test: Increase in light chain 3-GFP+ autophagosome vesicle intensity per cell in human H4 cells at 4.9 uM after 24 hrs by high throughput fluorescence microscopy relative to control; in short: as §5
[8] = tested on: H4; test: Increase in light chain 3-GFP+ autophagosome vesicle number per cell in human H4 cells at 4.9 uM after 24 hrs by high throughput fluorescence microscopy relative to control; in short: as §4
[9] = tested on: H4; test: Increase in light chain 3-GFP+ autophagosome vesicle number per cell in human H4 cells at 6.4 uM after 24 hrs by high throughput fluorescence microscopy relative to control; in short: as §1
[10] = tested on: H4; test: Increase in light chain 3-GFP+ autophagosome vesicle area per cell in human H4 cells at 6.4 uM after 24 hrs by high throughput fluorescence microscopy relative to control; in short: as §2
[11] = tested on: H4; test: Increase in light chain 3-GFP+ autophagosome vesicle intensity per cell in human H4 cells at 6.4 uM after 24 hrs by high throughput fluorescence microscopy relative to control; in short: as §1
[12] = tested on: H4; test: Decrease in FYVE-RFP+ vesicle intensity per cell in human H4 cells after 2 hrs relative to control; design: concentration or dose not given beside the values
In short: (§6)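 H4 cells stably expressing FYVE-RFP (H4-FYVE), grown in DMEM with 10% FBS, penicillin/streptomycin and 2 mM L-glutamine at 37°C, 5% CO2, seeded in 96-well plates and exposed to compound. Fixed in 4% paraformaldehyde, nuclei stained with 3 μg/ml DAPI, FYVE-RFP+ vesicles quantified by high-throughput fluorescence microscopy against DMSO control. Triplicate wells, mean ± SD.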

[13] = tested on: H4; test: Decrease in FYVE-RFP+ vesicle intensity per cell in human H4 cells after 4 hrs relative to control; design: concentration or dose not given beside the values; in short: as §6
[14] = tested on: H4; test: Decrease in FYVE-RFP+ vesicle intensity per cell in human H4 cells after 8 hrs relative to control; design: concentration or dose not given beside the values; in short: as §6
[15] = tested on: H4; test: Increase in long-lived protein degradation in human H4 cells after 1 hr relative to control; design: concentration or dose not given beside the values
[16] = tested on: H4; test: Increase in long-lived protein degradation in human H4 cells after 2 hrs relative to control; design: concentration or dose not given beside the values
[17] = tested on: H4; test: Increase in long-lived protein degradation in human H4 cells after 4 hrs relative to control; design: concentration or dose not given beside the values
[18] = tested on: H4; test: Increase in long-lived protein degradation in human H4 cells after 24 hrs relative to control; design: concentration or dose not given beside the values
[19] = tested on: H4; test: Induction of light chain 3-GFP level in human H4 cells at 6.4 uM after 24 hrs by high throughput fluorescence microscopy relative to control; in short: as §3
[20] = tested on: H4; test: Increase in light chain 3-GFP+ autophagosome vesicle number per cell in human H4 cells at 7.6 uM after 24 hrs by high throughput fluorescence microscopy relative to control; in short: as §1
[21] = tested on: H4; test: Increase in light chain 3-GFP+ autophagosome vesicle area per cell in human H4 cells at 7.6 uM after 24 hrs by high throughput fluorescence microscopy relative to control; in short: as §2
[22] = tested on: H4; test: Increase in light chain 3-GFP+ autophagosome vesicle intensity per cell in human H4 cells at 7.6 uM after 24 hrs by high throughput fluorescence microscopy relative to control; in short: as §1
[23] = tested on: H4; test: Induction of light chain 3-GFP level in human H4 cells at 7.6 uM after 24 hrs by high throughput fluorescence microscopy relative to control; in short: as §3
[24] = tested on: H4; test: Increase in light chain 3-GFP+ autophagosome vesicle number per cell in human H4 cells at 8.5 uM after 24 hrs by high throughput fluorescence microscopy relative to control; in short: as §3
[25] = tested on: H4; test: Increase in light chain 3-GFP+ autophagosome vesicle area per cell in human H4 cells at 8.5 uM after 24 hrs by high throughput fluorescence microscopy relative to control; in short: as §2
[26] = tested on: H4; test: Increase in light chain 3-GFP+ autophagosome vesicle intensity per cell in human H4 cells at 8.5 uM after 24 hrs by high throughput fluorescence microscopy relative to control; in short: as §1
[27] = tested on: H4; test: Induction of light chain 3-GFP level in human H4 cells at 8.5 uM after 24 hrs by high throughput fluorescence microscopy relative to control; in short: as §3
[28] = tested on: H4; test: Increase in light chain 3-GFP+ autophagosome vesicle number per cell in human H4 cells at 3.8 uM after 24 hrs by high throughput fluorescence microscopy relative to control; in short: as §5
[29] = tested on: H4; test: Increase in light chain 3-GFP+ autophagosome vesicle area per cell in human H4 cells at 3.8 uM after 24 hrs by high throughput fluorescence microscopy relative to control; in short: as §5
[30] = tested on: H4; test: Increase in light chain 3-GFP+ autophagosome vesicle intensity per cell in human H4 cells at 3.8 uM after 24 hrs by high throughput fluorescence microscopy relative to control; in short: as §5
[31] = tested on: H4; test: Induction of light chain 3-GFP level in human H4 cells at 3.8 uM after 24 hrs by high throughput fluorescence microscopy relative to control; in short: as §4

COc1cc(/C=C/C(=O)CC(=O)/C=C/c2ccc(O)c(OC)c2)ccc1O [CURCUMIN]
Activity [1]: 59.32%
Activity [2]: 228.38%
Activity [3]: 249.22%
Activity [4]: 59.32%

C=C1[C@@H](C)[C@H]2[C@H](Cc3ccccc3)NC(=O)[C@]23[C@H](OC(C)=O)/C=C/[C@@](C)(O)C(=O)[C@@H](C)C/C=C/[C@H]3[C@@H]1O [CYTOCHALASIN D]
Activity [5]: 71.84%
Activity [6]: 306.27%
Activity [7]: 378.77%
Activity [8]: 258.44%

CNC(=O)[C@H](Cc1c[nH]c2ccccc12)NC(=O)[C@@H](CC(=O)NO)CC(C)C [ILOMASTAT]
Activity [9]: 154.31%
Activity [10]: 171.42%
Activity [11]: 196.42%
Activity [12]: 30.69%
Activity [13]: 32.3%
Activity [14]: 25.77%
Activity [15]: 129.48%
Activity [16]: 115.08%
Activity [17]: 104.88%
Activity [18]: 107.46%
Activity [19]: 143.94%

Oc1ccc(-c2nc(-c3ccc(F)cc3)c(-c3ccncc3)[nH]2)cc1 [SB-202190]
Activity [20]: 151.97%
Activity [21]: 160.87%
Activity [22]: 169.71%
Activity [23]: 91.14%

Cc1coc2c1C(=O)C(=O)c1c-2ccc2c1CCCC2(C)C [TANSHINONE IIA]
Activity [24]: 210.24%
Activity [25]: 264.51%
Activity [26]: 273.72%
Activity [27]: 79.77%

C/C=C(/C)C(=O)O[C@H]1C(C)=C2[C@H]([C@@H]1OC(=O)CCCCCCC)[C@@](C)(OC(C)=O)C[C@H](OC(=O)CCC)[C@@]1(O)[C@H]2OC(=O)[C@@]1(C)O [THAPSIGARGIN]
Activity [28]: 193.06%
Activity [29]: 199.81%
Activity [30]: 187.15%
Activity [31]: 63.77%
